Data reported in ChEMBL document CHEMBL3784955, “Development and in Vitro Evaluation of a Microbicide Gel Formulation for a Novel Non-Nucleoside Reverse Transcriptase Inhibitor Belonging to the N-Dihydroalkyloxybenzyloxopyrimidines (N-DABOs) Family” (J Med Chem, 2016).
The source made the active and inactive calls. The calls are words filed in the database; no cut-off is given here.

Columns and labels:
[1] = tested on: Human immunodeficiency virus 1; assay: Antiviral activity against HIV1 NL4.3 infected in human TZM-bl cells incubated for 30 mins prior to infection measured after 48 hrs by luciferase assay; format: functional, organism-based; conditions: Human immunodeficiency virus 1, NL4.3, TZM-bl
Outline: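 TZM-bl cells (10 000/well, 10⁵ cells/mL in medium with 30 μg/mL DEAE dextran) preincubated 30 min at 37 °C, 5% CO₂ with serial compound dilutions; 200 TCID₅₀ HIV-1 WT or mutant virus added, luciferase read after 48 h. Triplicate wells, ≥2 independent experiments; % inhibition vs untreated controls, EC₅₀ by nonlinear regression.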

[2] = Cytotoxicity against human TZM-bl cells assessed as reduction in cell viability after 2 days by WST-1 assay; format: cell-based
Outline: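 10 000 TZM-bl cells cultured 48 h with serial compound dilutions; WST-1 added and absorbance at 450 nm read after 90 min. Three replicate wells, ≥2 independent experiments; % viability vs untreated controls, CC₅₀ by nonlinear regression.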

[3] = tested on: Human immunodeficiency virus 1; assay: Antiviral activity against HIV1 NL4.3 expressing reverse transcriptase V106A mutant infected in human TZM-bl cells incubated for 30 mins prior to infection measured after 48 hrs by luciferase assay; format: functional, organism-based; conditions: Human immunodeficiency virus 1, NL4.3, TZM-bl
Outline: (§1)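 TZM-bl cells (10,000/well at 10⁵ cells/mL, medium with 30 μg/mL DEAE dextran) preincubated 30 min at 37 °C, 5% CO₂ with serial compound dilutions. Then 200 TCID₅₀ mutant HIV-1 added per well. After 48 h, luciferase read. Triplicate wells, at least two independent experiments. % inhibition versus untreated controls fitted by nonlinear regression to give EC₅₀.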

[4] = tested on: Human immunodeficiency virus 1; assay: Antiviral activity against HIV1 NL4.3 expressing reverse transcriptase Y181C mutant infected in human TZM-bl cells incubated for 30 mins prior to infection measured after 48 hrs by luciferase assay; format: functional, organism-based; conditions: Human immunodeficiency virus 1, NL4.3, TZM-bl; outline: as §1
[5] = molecular target: Human immunodeficiency virus type 1 reverse transcriptase (Human immunodeficiency virus 1, UniProt Q72547); assay: Inhibition of recombinant HIV1 His-tagged p66/p51 reverse transcriptase expressed in Escherichia coli assessed as reduction in [3H]dTTP incorporation using poly(rA)-oligo(dT) (12 to 18 bp) as template/primer incubated for 20 mins by scintillation counting method
[6] = tested on: Human immunodeficiency virus 1; assay: Antiviral activity against HIV1 NL4.3 expressing reverse transcriptase E138K mutant infected in human TZM-bl cells incubated for 30 mins prior to infection measured after 48 hrs by luciferase assay; format: functional, organism-based; conditions: Human immunodeficiency virus 1, NL4.3, TZM-bl; outline: as §1
[7] = tested on: Human immunodeficiency virus 1; assay: Antiviral activity against HIV1 NL4.3 expressing reverse transcriptase K101E mutant infected in human TZM-bl cells incubated for 30 mins prior to infection measured after 48 hrs by luciferase assay; format: functional, organism-based; conditions: Human immunodeficiency virus 1, NL4.3, TZM-bl; outline: as §1
[8] = tested on: Human immunodeficiency virus 1; assay: Antiviral activity against HIV1 NL4.3 expressing reverse transcriptase K103N mutant infected in human TZM-bl cells incubated for 30 mins prior to infection measured after 48 hrs by luciferase assay; format: functional, organism-based; conditions: Human immunodeficiency virus 1, NL4.3, TZM-bl; outline: as §1
[9] = tested on: Human immunodeficiency virus 1; assay: Antiviral activity against HIV1 NL4.3 infected in human TZM-bl cells using compound gel formulation incubated for 72 hrs by luciferase based transwell assay; format: functional, organism-based; conditions: Human immunodeficiency virus 1, NL4.3, TZM-bl
Outline: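 Transwell format, gel reformulated without β-cyclodextrins. TZM-bl cells (4 × 10⁴/apical chamber, 3 μm pore) cultured overnight. 60 TCID₅₀ NL4.3 added apically with gel at 50%, final drug 5000–0.5 nM (tenfold steps); medium in basal compartment. Blank gel used for virus titration. Luciferase read-out; triplicates.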

[10] = tested on: Human immunodeficiency virus 1; assay: Antiviral activity against HIV1 NL4.3 expressing reverse transcriptase L100I mutant infected in human TZM-bl cells incubated for 30 mins prior to infection measured after 48 hrs by luciferase assay; format: functional, organism-based; conditions: Human immunodeficiency virus 1, NL4.3, TZM-bl; outline: as §1
[11] = tested on: Human immunodeficiency virus 1; assay: Antiviral activity against HIV1 NL4.3 expressing reverse transcriptase V90I mutant infected in human TZM-bl cells incubated for 30 mins prior to infection measured after 48 hrs by luciferase assay; format: functional, organism-based; conditions: Human immunodeficiency virus 1, NL4.3, TZM-bl; outline: as §1
[12] = Chemical stability in pH 4.2 solution assessed as drug recovery using compound gel formulation incubated for 1 month at room temperature under dark condition; format: physicochemical; conditions: pH 4.2 solution (compound gel formulation), read-out: Drug recovery
Outline: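 Gel at pH 4.2 (vaginal formulation) with final drug concentration 17 μM stored 1 month at room temperature without light; drug recovery measured, with viscosity and pH monitored.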

[13] = Selectivity index, ratio of CC50 for human TZM-bl cells to EC50 for HIV1 NL4.3 infected in human TZM-bl cells; format: toxicity, cell-based; conditions: read-out: Ratio CC50/EC50
Outline: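 SI = CC50/EC50 in TZM-bl cells. EC50: 10 000 cells (10⁵/mL, 30 μg/mL DEAE dextran) preincubated 30 min at 37 °C with serial compound dilutions, then infected with 200 TCID50 virus; luciferase read at 48 h. CC50: 10 000 cells given serial dilutions for 48 h; WST-1 absorbance at 450 nm after 90 min. Triplicates, ≥2 experiments; nonlinear regression.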

[14] = tested on: Human immunodeficiency virus 1; assay: Antiviral activity against HIV1 NL4.3 infected in human TZM-bl cells using compound gel formulation incubated for 30 mins prior to infection measured after 48 hrs by luciferase assay; format: functional, organism-based; conditions: Human immunodeficiency virus 1, NL4.3, TZM-bl
Outline: (§2)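 Gel formulation tested by the free-drug TZM-bl procedure alongside free drug in solution and blank gel: 10 000 cells with 30 μg/mL DEAE dextran, 30 min preincubation at 37 °C, 200 TCID₅₀ virus, luciferase after 48 h. Each concentration in triplicate; EC₅₀ from % inhibition vs untreated controls by nonlinear regression.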

[15] = Cytotoxicity against human TZM-bl cells assessed as reduction in cell viability at 5% gel formulation of compound after 2 days by WST-1 assay; format: cell-based; conditions: 48 h
[16] = tested on: Human immunodeficiency virus 1; assay: Antiviral activity against HIV1 NL4.3 infected in human TZM-bl cells using compound gel formulation stored at room temperature in dark for 1 month incubated for 30 mins with cells prior to infection measured after 48 hrs by luciferase assay; format: functional, organism-based; outline: as §2
[17] = Effective permeability of compound at pH 7.4 after 5 hrs by PAMPA; format: ADME; conditions: read-out: Peff
Outline: (§3)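 Filter coated with 1% w/v phosphatidylcholine in dodecane; acceptor 50% DMSO in phosphate buffer. 5 h at room temperature with gentle shaking; LC-UV at 280 nm on both sides; Pe calculated in cm/s. Three plates on different days.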

[18] = Effective permeability of compound at pH 4.2 after 5 hrs by PAMPA; format: ADME; conditions: read-out: Peff; outline: as §3
[19] = tested on: Liver microsome; assay: Metabolic stability in liver microsomes (unknown origin) assessed as parent compound remaining; format: ADME; conditions: human

Compound | EC50 [1] [nM] | CC50 at 48 h [2] [nM] | EC50 [3] [nM] | EC50 [4] [nM] | EC50 [6] [nM] | EC50 [7] [nM] | EC50 [8] [nM] | further results
COc1ccc(CN(C)c2nc(Cc3c(Cl)cccc3Cl)c(C)c(=O)[nH]2)cc1 | 15 | 17900 | 10 | 680 | – | – | – | IC50 [5]: 5 nM
Cc1c(C(C)c2c(Cl)cccc2Cl)nc(N(C)Cc2ccc(N3CCOCC3)cc2)[nH]c1=O (centres undefined) | 86 | 38400 | 15 | 1290 | 256 | 942 | 1500 | –
Cc1c(Cc2c(Cl)cccc2Cl)nc(N(C)Cc2ccc(N3CCNCC3)cc2)[nH]c1=O | 110 | 20700 | – | – | – | – | – | –
C[C@H](Cn1cnc2c(N)ncnc21)OCP(=O)(O)O [TENOFOVIR ANHYDROUS] | – | – | – | – | – | – | – | EC50 [9]: 3000 nM
COc1ccc(C2CC2CSc2nc(C(C)c3c(F)cccc3F)c(C)c(=O)[nH]2)cc1 (centres undefined) | 93 | 31100 | 56 | 1610 | 246 | 450 | 549 | –
Cc1c(C(C)c2c(F)cccc2F)nc(N(C)Cc2n[nH]c3ccccc23)[nH]c1=O (centres undefined) | 329 | > 100000 | – | > 10000 | 950 | > 10000 | > 10000 | EC50 [10]: > 10000 nM; EC50 [11]: 687 nM
COc1ccc(CN(C)c2nc(C(C)c3c(F)cccc3F)c(C)c(=O)[nH]2)cc1 (centres undefined) | 3.3 | 88800 | – | 80 | 17 | 31 | 102 | remaining at 730.5 h [12]: 100%; selectivity ratio [13]: > 10000; EC50 [10]: 84 nM; EC50 [11]: 8.7 nM; EC50 [14]: 2.3 nM; Activity [15]: Toxic; EC50 [9]: 30 nM; Activity [16]: Active; Papp at 5 h [17]: 5.54 ×10⁻⁶ cm/s; Papp at 5 h [18]: 3.78 ×10⁻⁶ cm/s; Stability [19]: 99%
Cc1c(C(C)c2c(Cl)cccc2Cl)nc(N(C)Cc2ccc([N+](=O)[O-])cc2)[nH]c1=O (centres undefined) | 104 | > 50000 | – | – | – | – | – | –
Cc1c(Cc2c(Cl)cccc2Cl)nc(N(C)Cc2ccc(N3CCN(C(=O)OC(C)(C)C)CC3)cc2)[nH]c1=O | 2930 | 2590 | – | – | – | – | – | –
COc1ccc(CN(C)c2nc(C(C)c3c(F)cccc3F)cc(=O)[nH]2)cc1 (centres undefined) | 2.6 | 48100 | 0.87 | 94 | 9.1 | 17 | 34 | –
Cc1c(C(C)c2c(F)cccc2F)nc(N(C)Cc2ccc([N+](=O)[O-])cc2)[nH]c1=O (centres undefined) | 10 | > 50000 | – | 814 | 65 | 134 | 518 | EC50 [10]: 1500 nM; EC50 [11]: 30 nM
Cc1c(Cc2c(Cl)cccc2Cl)nc(N(C)Cc2ccc(N3CCOCC3)cc2)[nH]c1=O | 657 | 9900 | – | – | – | – | – | IC50 [5]: 90 nM; Papp at 5 h [17]: 21.9 ×10⁻⁶ cm/s; Stability [19]: 99%
COc1ccc(CN(C)c2nc(C(C)c3c(Cl)cccc3Cl)c(C)c(=O)[nH]2)cc1 (centres undefined) | 12 | > 100000 | 10 | 209 | – | – | – | IC50 [5]: 17 nM
Cc1c(C(C)c2c(F)cccc2F)nc(N(C)Cc2ccc(N3CCN(C)CC3)cc2)[nH]c1=O (centres undefined) | 7.9 | 26200 | – | 331 | 42 | 138 | 2460 | EC50 [10]: 1570 nM; EC50 [11]: 22 nM
Cc1c(Cc2c(Cl)cccc2Cl)nc(N(C)Cc2ccc(N3CCN(C)CC3)cc2)[nH]c1=O | 94 | 3200 | 18 | 704 | 274 | > 1000 | 792 | Papp at 5 h [17]: 1.37 ×10⁻⁶ cm/s; Papp at 5 h [18]: 0.58 ×10⁻⁶ cm/s; Stability [19]: 99%
Cc1c(C(C)c2c(Cl)cccc2Cl)nc(N(C)Cc2ccc(N3CCNCC3)cc2)[nH]c1=O (centres undefined) | 102 | 13200 | – | – | – | – | – | –
Cc1cc(C)c(Nc2ccnc(Nc3ccc(C#N)cc3)n2)c(C)c1 [DAPIVIRINE] | 1.3 | 3400 | – | – | – | – | – | –
Cc1c(Cc2c(Cl)cccc2Cl)nc(N(C)Cc2ccc([N+](=O)[O-])cc2)[nH]c1=O | 8.6 | 19500 | – | 201 | 35 | 51 | 367 | EC50 [10]: 220 nM; EC50 [11]: 13 nM; IC50 [5]: 7.85 nM; Papp at 5 h [17]: 10.9 ×10⁻⁶ cm/s; Papp at 5 h [18]: 1.9 ×10⁻⁶ cm/s; Stability [19]: 99%
Cc1c(C(C)c2c(Cl)cccc2Cl)nc(N(C)Cc2ccc(N3CCN(C)CC3)cc2)[nH]c1=O (centres undefined) | 29 | > 10000 | 6.3 | 627 | 103 | 294 | 1040 | Papp at 5 h [17]: 0.91 ×10⁻⁶ cm/s; Stability [19]: 99%
